Active and inactive are the calls of the source. No cut-off for these calls is given here.
Tests used:
[1] = Cytotoxicity against BALB/c mouse splenocytes assessed as cell viability after 24 hrs by [3H]thymidine incorporation assay; assay type: cell-based, Splenocyte; conditions: for MNTC at 24 h: read-out: MNCC
Summary of the method: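 Splenocytes from BALB/c mice seeded at 5 × 10⁶ cells/well. DMSO stocks serially diluted in RPMI-1640 (final DMSO 1%), triplicate wells. 24 h at 37 °C, 5% CO₂ with […] ³H-thymidine; cells harvested, % ³H-thymidine incorporation by scintillation counting. CC50 from five concentrations; highest non-cytotoxic concentration also noted.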

Trypanosoma cruzi [2] = test: Antitrypanosomal activity against Trypanosoma cruzi Y […] trypomastigotes isolated from infected LLC-MK2 cells assessed as parasite viability after 24 hrs by neubauer chamber analysis; assay type: functional; conditions: LLC-MK2, 24 h
Summary of the method: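 Y strain (TcII) […] trypomastigotes taken from supernatant of infected LLC-MK2 cells, seeded at 4 × 10⁵ cells/well in RPMI-1640. DMSO stocks serially diluted in RPMI. 24 h at 37 °C, 5% CO₂; viable parasites counted in a Neubauer chamber, % inhibition versus untreated cultures; CC50 by nonlinear regression, triplicates, experiment repeated, SD <10% of mean required.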

Trypanosoma cruzi [3] = test: Antitrypanosomal activity against Trypanosoma cruzi Dm28c epimastigotes assessed as inhibition of parasite proliferation after 5 days by hemocytometer analysis; assay type: functional, organism-based; conditions: 120 h
Summary of the method: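 Dm28c epimastigotes kept in LIT medium with 10% FBS at 26 °C, seeded at 10⁶ cells/well. DMSO stocks serially diluted in LIT (1.23–100 […] as printed; final DMSO 1%), triplicate wells. 5 days at 26 °C, then viable parasites counted in a Neubauer chamber against untreated culture; IC50 from concentrations in triplicate, experiment repeated, only values with SD <10% of mean kept.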

Trypanosoma cruzi [4] = test: Antitrypanosomal activity against Trypanosoma cruzi trypomastigotes assessed as induction of apoptotic parasitic death after 24 hrs by Annexin V-FITC/propidium iodide staining based flow cytometry; assay type: functional, organism-based
Trypanosoma cruzi [5] = test: Antitrypanosomal activity against Trypanosoma cruzi trypomastigotes assessed as necrotic cells at 1.1 uM after 24 hrs by Annexin V-FITC/propidium iodide staining based flow cytometry (reference value: 0.37%); assay type: functional
Trypanosoma cruzi [6] = test: Antitrypanosomal activity against Trypanosoma cruzi trypomastigotes assessed as early apoptotic cells at 1.1 uM after 24 hrs by Annexin V-FITC/propidium iodide staining based flow cytometry (reference value: 1.71%); assay type: functional
Trypanosoma cruzi [7] = test: Antitrypanosomal activity against Trypanosoma cruzi trypomastigotes assessed as late apoptotic cells at 1.1 uM after 24 hrs by Annexin V-FITC/propidium iodide staining based flow cytometry (reference value: 0.8%); assay type: functional
Trypanosoma cruzi [8] = test: Antitrypanosomal activity against Trypanosoma cruzi trypomastigotes assessed as necrotic cells at 0.25 uM after 24 hrs by Annexin V-FITC/propidium iodide staining based flow cytometry (reference value: 0.37%); assay type: functional
Trypanosoma cruzi [9] = test: Antitrypanosomal activity against Trypanosoma cruzi trypomastigotes assessed as early apoptotic cells at 0.25 uM after 24 hrs by Annexin V-FITC/propidium iodide staining based flow cytometry (reference value: 1.71%); assay type: functional
Trypanosoma cruzi [10] = test: Antitrypanosomal activity against Trypanosoma cruzi trypomastigotes assessed as late apoptotic cells at 0.25 uM after 24 hrs by Annexin V-FITC/propidium iodide staining based flow cytometry (reference value: 0.8%); assay type: functional
[11] = Selectivity index, ratio of CC50 for BALB/c mouse splenocytes to CC50 for Trypanosoma cruzi Y trypomastigotes
Summary of the method: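 Ratio of CC50 in BALB/c splenocytes (24 h ³H-thymidine incorporation) to CC50 in Y strain trypomastigotes (24 h Neubauer count of viable parasites).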

[12] = molecular target: Cruzipain (Trypanosoma cruzi) (UniProt P25779); test: Inhibition of Trypanosomal cruzi recombinant cruzain assessed as substrate cleavage using Z-Phe-Arg-AMC as substrate at 50 uM preincubated for 10 mins measured for 5 mins by flow cytometry; conditions: in the assay text read “by fluorescence assay” for “by flow cytometry”
Summary of the method: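 Recombinant cruzain, final concentration 0.5 nM, in 0.1 M sodium acetate pH 5.5 with 1 mM β-mercaptoethanol and 0.01% Triton X-100. Substrate Z-FR-AMC at 2.5 (Km 1.0). Screened with no pre-incubation and after 10-min enzyme pre-incubation. Fluorescence read at ex 340/em 440 nm for 5 min, activity relative to DMSO control. Two independent experiments in triplicate.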

Trypanosoma cruzi [13] = test: Antitrypanosomal activity against Trypanosoma cruzi trypomastigotes assessed as induction of apoptotic parasitic death at CC25 to CC100 after 24 hrs by Annexin V-FITC/propidium iodide staining based flow cytometry; assay type: functional, organism-based

Sequence of Cruzipain (Trypanosoma cruzi) (P25779 123-467 limits assumed): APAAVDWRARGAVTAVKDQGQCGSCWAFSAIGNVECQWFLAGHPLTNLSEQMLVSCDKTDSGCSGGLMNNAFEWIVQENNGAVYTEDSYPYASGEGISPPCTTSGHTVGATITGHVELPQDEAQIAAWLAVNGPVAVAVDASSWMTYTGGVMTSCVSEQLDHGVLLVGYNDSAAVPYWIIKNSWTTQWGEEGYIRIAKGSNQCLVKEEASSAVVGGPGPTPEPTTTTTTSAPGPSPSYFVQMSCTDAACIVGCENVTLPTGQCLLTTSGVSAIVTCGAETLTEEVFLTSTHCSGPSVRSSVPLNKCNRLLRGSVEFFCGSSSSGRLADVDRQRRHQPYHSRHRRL

Compound | IC50 (Trypanosoma cruzi [3]) | MNTC at 24 h [1] | CC50 (Trypanosoma cruzi [2]) | other results
C/C(=N\NC(N)=S)C(C)Oc1ccc(Cl)c(Cl)c1 (stereo not given) | 4.4 µM | 16.3 µM | 4.4 µM | –
O=C(Cn1ccnc1[N+](=O)[O-])NCc1ccccc1 [BENZNIDAZOLE] | 48.8 µM | – | 6.2 µM | –
CCc1ccc(OC(C)/C(C)=N/NC(N)=S)cc1 (stereo not given) | 11.6 µM | 18.8 µM | 4.6 µM | –
C/C(=N\NC(N)=S)C(C)Oc1ccc([N+](=O)[O-])cc1 (stereo not given) | 177 µM | 88.5 µM | 5.9 µM | inhibition [12]: inactive
C/C(=N\NC(N)=S)C(C)Oc1cccc2ccccc12 (stereo not given) | 4.9 µM | 34.8 µM | 1.5 µM | inhibition [12]: inactive
C/C(=N\NC(N)=S)C(C)Oc1ccc(Oc2ccccc2)cc1 (stereo not given) | – | 30.3 µM | 1.3 µM | –
C/C(=N\NC(N)=S)C(C)Oc1ccc(F)c(Cl)c1 (stereo not given) | – | 34.5 µM | 3.5 µM | –
CC1CS(=O)(=O)CCN1/N=C/c1ccc([N+](=O)[O-])o1 (stereo not given) [NIFURTIMOX] | 5.7 µM | – | 2.7 µM | –
COc1cccc(OC(C)/C(C)=N/NC(N)=S)c1 (stereo not given) | 6.8 µM | 37.4 µM | 6.2 µM | –
C/C(=N\NC(N)=S)C(C)Oc1ccc(F)cc1 (stereo not given) | 86.4 µM | > 392 µM | 23.2 µM | –
C/C(=N\NC(N)=S)C(C)Oc1cccc(Br)c1 (stereo not given) | 5.8 µM | 31.6 µM | 4.5 µM | –

More lines, in order of falling IC50 (Trypanosoma cruzi [3]), values ahead:

IC50 (Trypanosoma cruzi [3]) | Compound | MNTC at 24 h [1] | CC50 (Trypanosoma cruzi [2]) | other results
71.5 µM | CC(=O)Nc1ccc(OC(C)/C(C)=N/NC(N)=S)cc1 (stereo not given) | > 340 µM | 1.4 µM | Activity (Trypanosoma cruzi [13]): Active; Selectivity Index [11]: 250; CC50 at 24 h [1]: 350 µM
45.8 µM | C/C(=N\NC(N)=S)C(C)Oc1cccc(Cl)c1 (stereo not given) | 36.8 µM | 5.5 µM | Activity (Trypanosoma cruzi [13]): Active
27.6 µM | COc1ccc(OC(C)/C(C)=N/NC(N)=S)cc1 (stereo not given) | 93.5 µM | 26.8 µM | –
26.1 µM | C/C(=N\NC(N)=S)C(C)Oc1ccccc1 (stereo not given) | 211 µM | 27.3 µM | –
20.1 µM | C/C(=N\NC(N)=S)C(C)Oc1ccc(Br)cc1 (stereo not given) | 31.6 µM | 3.9 µM | –
17.9 µM | C/C(=N\NC(N)=S)C(C)Oc1ccc2ccccc2c1 (stereo not given) | 34.8 µM | 5.6 µM | –
13.5 µM | C/C(=N\NC(N)=S)C(C)Oc1ccc(Cl)cc1 (stereo not given) | 92 µM | 22.8 µM | –
10.3 µM | C/C(=N\NC(N)=S)C(C)Oc1ccccc1Cl (stereo not given) | 36.8 µM | 1.5 µM | –
5.9 µM | C/C(=N\NC(N)=S)C(C)Oc1ccc(C(C)C)cc1 (stereo not given) | 17.9 µM | 1.5 µM | –
4.9 µM | C/C(=N\NC(N)=S)C(C)Oc1ccc(I)cc1 (stereo not given) | 13.7 µM | 1.1 µM | –
4.6 µM | C/C(=N\NC(N)=S)C(C)Oc1ccc(C(C)(C)C)cc1 (stereo not given) | 17 µM | 1.4 µM | –
4.5 µM | C/C(=N\NC(N)=S)C(C)Oc1ccc(-c2ccccc2)cc1 (stereo not given) | 15.9 µM | 1.3 µM | inhibition [12]: inactive
2.2 µM | C/C(=N\NC(N)=S)C(C)Oc1ccccc1-c1ccccc1 (stereo not given) | 31.9 µM | 1.1 µM | Activity (Trypanosoma cruzi [4]): Dose-dependent effect; Activity (Trypanosoma cruzi [5]): 4.62%; Activity (Trypanosoma cruzi [6]): 7.8%; Activity (Trypanosoma cruzi [7]): 6.2%; Activity (Trypanosoma cruzi [8]): 0.51%; Activity (Trypanosoma cruzi [9]): 1.22%; Activity (Trypanosoma cruzi [10]): 2.21%; Selectivity Index [11]: 45; CC50 at 24 h [1]: 50 µM
2.2 µM | C/C(=N\NC(N)=S)C(C)Oc1cccc(-c2ccccc2)c1 (stereo not given) | 31.9 µM | 1.3 µM | –
2.2 µM | C/C(=N\NC(N)=S)C(C)Oc1cccc(Cl)c1Cl (stereo not given) | 32.6 µM | 11.9 µM | –

— ChEMBL document CHEMBL3120049, “Conformational restriction of aryl thiosemicarbazones produces potent and selective anti-Trypanosoma cruzi compounds which induce apoptotic parasite death” (Eur J Med Chem, 2014)
